Assay results taken from PMC9033422 (RSC Advances, 2021).

Assays:
[1] = system: human benign liver cell lines LO2; assay: MTT cytotoxicity, LO2 cells, 24 h; assay type: cell-based; conditions: L02, 24 h, read-out: IC50 (μM)/24 h LO2
Outline: (§1)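 Cells (1 × 10^4 per well, triplicate) were pre-cultured 24 h at 37 °C, then exposed 24 h at 37 °C to test compound at 10, 25, 50, 100 and 200 μg mL−1, with drug-free and DMSO solvent controls. MTT (2 mg mL−1 stock in PBS) was added for 4 h and formazan dissolved in DMSO. A568 was read; inhibition % = (A control − A dosed)/A control × 100.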

[2] = system: human liver cancer cell lines SMMC-7721; assay: MTT cytotoxicity, SMMC-7721 cells, 24 h; assay type: cell-based; conditions: SMMC-7721, 24 h, read-out: IC50 (μM)/24 h SMMC-7721
Outline: as §1

[3] = system: human benign prostate cell lines RWPE-1; assay: MTT cytotoxicity of 12a, RWPE-1 cells, 48 h; assay type: cell-based; conditions: RWPE-1, 48 h, read-out: IC50 (μM)/48 h RWPE-1
Outline: (§2)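 Seeding was 1 × 10^4 cells per well in triplicate, with 24 h pre-culture at 37 °C. No iron supplement was used. Test compound at 0.01, 0.1, 1, 10 and 25 μg mL−1 was given for 48 h at 37 °C, with drug-free and DMSO solvent controls. MTT (2 mg mL−1 stock in PBS) was added for 4 h, centrifuged, formazan dissolved in DMSO, and absorbance read at 568 nm.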

[4] = system: human liver cancer cell lines SMMC-7721; assay: MTT cytotoxicity of 12a in Fe2+ environment, SMMC-7721 cells, 48 h; assay type: cell-based; conditions: SMMC-7721, 48 h, read-out: IC50 (μM)/48 h SMMC-7721 with Fe2+
Outline: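 Cells at 1 × 10^4 per well, in triplicate, grew 12 h at 37 °C, then 12 h more in medium containing 100 μmol L−1 FeSO4. Medium was replaced with test compound (0.01, 0.1, 1, 10, 25 μg mL−1), with drug-free and DMSO solvent controls, for 48 h at 37 °C. MTT (2 mg mL−1 stock in PBS) was added for 4 h, formazan dissolved in DMSO, and A568 read.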

MHCC97H cell lines = assay: Annexin V-FITC/PI flow cytometry apoptosis assay; assay type: cell-based, human; conditions: 48 h
Outline: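 MHCC97H cells were seeded in triplicate and pre-cultured 24 h at 37 °C. Medium was replaced with test compound at 0.01, 1 or 25 μg mL−1, alongside drug-free and DMSO solvent controls, for 48 h at 37 °C. Cells were detached with 0.25% trypsin without EDTA, stained with Annexin V-FITC/PI for 5–15 min at room temperature in the dark, and analysed by flow cytometry. Quadrants: live, early apoptotic, late apoptotic, necrotic.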

[5] = system: human benign colon cell lines CCD18CO; assay: MTT cytotoxicity of 12a, CCD18CO cells, 48 h; assay type: cell-based; conditions: CCD-18Co, read-out: IC50 (μM)/48 h CCD18CO
Outline: as §2

[6] = system: human benign breast cell lines MCF-10A; assay: MTT cytotoxicity of 12a, MCF-10A cells, 48 h; assay type: cell-based; conditions: read-out: IC50 (μM)/48 h MCF-10A
Outline: as §2

C[C@H]1[C@@H](O)O[C@@H]2O[C@@]3(C)CC[C@H]4[C@H](C)CC[C@@H]1[C@@]24OO3 [DHA, Dihydroartemisinin, reference compound]
IC50 [1]: 220 ± 40 µM
IC50 [2]: > 700 µM

COC1OC(=O)C(Cl)=C1N1CCN(CCCCCC[C@H]2CN([C@@H]3OC4O[C@@]5(C)CC[C@H]6[C@H](C)CC[C@@H]([C@H]3C)[C@@]46OO5)CCS2(=O)=O)CC1 (stereo partly drawn) [Hybrid 12a, 3-Chloro-4-(4-(6-((2S)-1,1-dioxido-4-((3R,5aS,6R,8aS,9R,10R,12aR)-3,6,9-trimethyldecahydro-3H-3,12-epoxy[1,2]dioxepino[4,3-i]isochromen-10-yl)thiomorpholin-2-yl)hexyl)piperazin-1-yl)-5-methoxyfuran-2(5H)-one]
IC50 [3]: 100 ± 30 µM
IC50 [1]: 700 ± 20 µM
IC50 [4]: 20 ± 30 µM
percentage of apoptosis (MHCC97H cell lines; 0.01 μg mL^−1 (lowest concentration)): 7.67%
percentage of apoptosis (MHCC97H cell lines; 25 μg mL^−1 (highest concentration)): 59.76%
IC50 [5]: 60 ± 40 µM
IC50 [6]: 40 ± 40 µM
IC50 [2]: 30 ± 40 µM

CC(C)[C@@H]1CC[C@@H](C)C[C@@H]1O[C@H]1OC(=O)C(Cl)=C1N1CCN(CCCCCC[C@H]2CN([C@@H]3OC4O[C@@]5(C)CC[C@H]6[C@H](C)CC[C@@H]([C@H]3C)[C@@]46OO5)CCS2(=O)=O)CC1 (stereo partly drawn) [Hybrid 12b, (5S)-3-Chloro-4-(4-(6-((2S)-1,1-dioxido-4-((3R,5aS,6R,8aS,9R,10R,12aR)-3,6,9-trimethyldecahydro-3H-3,12-epoxy[1,2]dioxepino[4,3-i]isochromen-10-yl)thiomorpholin-2-yl)hexyl)piperazin-1-yl)-5-(((1S,2S,5R)-2-isopropyl-5-methylcyclohexyl)oxy)furan-2(5H)-one]
IC50 [1]: 360 ± 30 µM
IC50 [2]: 320 ± 30 µM

C[C@H]1[C@H](N2CCS(=O)(=O)[C@@H](CCCCCCN3CCN(C4=C(Cl)C(=O)OC4O[C@H]4CC5CCC4(C)C5(C)C)CC3)C2)O[C@@H]2O[C@@]3(C)CC[C@H]4[C@H](C)CC[C@@H]1[C@@]24OO3 (stereo partly drawn) [Hybrid 12c, 3-Chloro-4-(4-(6-((S)-1,1-dioxido-4-((3R,5aS,6R,8aS,9R,10R,12R,12aR)-3,6,9-trimethyldecahydro-3H-3,12-epoxy[1,2]dioxepino[4,3-i]isochromen-10-yl)thiomorpholin-2-yl)hexyl)piperazin-1-yl)-5-(((2S)-1,7,7-trimethylbicyclo[2.2.1]heptan-2-yl)oxy)furan-2(5H)-one]
IC50 [1]: 70 ± 30 µM
IC50 [2]: 70 ± 40 µM

COC1OC(=O)C(Br)=C1N1CCN(CCCCCC[C@H]2CN([C@@H]3OC4O[C@@]5(C)CC[C@H]6[C@H](C)CC[C@@H]([C@H]3C)[C@@]46OO5)CCS2(=O)=O)CC1 (stereo partly drawn) [Hybrid 12d, 3-Bromo-4-(4-(6-((2S)-1,1-dioxido-4-((3R,5aS,6R,8aS,9R,10R,12aR)-3,6,9-trimethyldecahydro-3H-3,12-epoxy[1,2]dioxepino[4,3-i]isochromen-10-yl)thiomorpholin-2-yl)hexyl)piperazin-1-yl)-5-methoxyfuran-2(5H)-one]
IC50 [1]: 370 ± 40 µM
IC50 [2]: 340 ± 20 µM

CC(C)[C@@H]1CC[C@@H](C)C[C@@H]1O[C@H]1OC(=O)C(Br)=C1N1CCN(CCCCCC[C@H]2CN([C@@H]3OC4O[C@@]5(C)CC[C@H]6[C@H](C)CC[C@@H]([C@H]3C)[C@@]46OO5)CCS2(=O)=O)CC1 (stereo partly drawn) [Hybrid 12e, (5S)-3-Bromo-4-(4-(6-((2S)-1,1-dioxido-4-((3R,5aS,6R,8aS,9R,10R,12aR)-3,6,9-trimethyldecahydro-3H-3,12-epoxy[1,2]dioxepino[4,3-i]isochromen-10-yl)thiomorpholin-2-yl)hexyl)piperazin-1-yl)-5-(((1S,2S,5R)-2-isopropyl-5-methylcyclohexyl)oxy)furan-2(5H)-one]
IC50 [1]: 330 ± 30 µM
IC50 [2]: 210 ± 20 µM

C[C@H]1[C@H](N2CCS(=O)(=O)[C@@H](CCCCCCN3CCN(C4=C(Br)C(=O)O[C@@H]4O[C@H]4CC5CCC4(C)C5(C)C)CC3)C2)O[C@@H]2O[C@@]3(C)CC[C@H]4[C@H](C)CC[C@@H]1[C@@]24OO3 [Hybrid 12f, (5S)-3-Bromo-4-(4-(6-((S)-1,1-dioxido-4-((3R,5aS,6R,8aS,9R,10R,12R,12aR)-3,6,9-trimethyldecahydro-3H-3,12-epoxy[1,2]dioxepino[4,3-i]isochromen-10-yl)thiomorpholin-2-yl)hexyl)piperazin-1-yl)-5-(((2S)-1,7,7-trimethylbicyclo[2.2.1]heptan-2-yl)oxy)furan-2(5H)-one]
IC50 [1]: 300 ± 30 µM
IC50 [2]: 220 ± 30 µM

CC[C@]1(O)C[C@H]2CN(CCc3c([nH]c4ccccc34)[C@@](C(=O)OC)(c3cc4c(cc3OC)N(C=O)[C@H]3[C@@](O)(C(=O)OC)[C@H](OC(C)=O)[C@]5(CC)C=CCN6CC[C@]43[C@@H]65)C2)C1 [VCR, vincristine, reference compound]
IC50 [1]: 300 ± 20 µM
IC50 [2]: 270 ± 30 µM
